The record followed here is ChEMBL document CHEMBL4613216, “Design, synthesis, and evaluation of indeno[2,1-c]pyrazolones for use as inhibitors against hypoxia-inducible factor (HIF)-1 transcriptional activity” (Bioorg Med Chem, 2020).

The source made the active and inactive calls. No cut-off for these calls is given here. Bounds are passed on as bounds.

The subject of series [1] is HeLa. The series can be described thus: Cytotoxicity against human HeLa cells assessed as reduction in cell viability incubated for 72 hrs under normoxia condition by MTT assay. Format: cell-based. An outline of the steps:
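HeLa cells, 5 × 10^3 per well, exposed 72 h at 37 °C in RPMI-1640 to a range of concentrations (compounds from 10 mM DMSO stocks). MTT (5 mg/mL in PBS) added for a further 2 h, formazan dissolved in DMSO, absorbance read at 595 nm. IC50 taken from semilogarithmic dose–response plots. Top concentration capped at 10 or 30 μM where solubility was poor.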
On the technique in general: Tetrazolium dyes change colour on reduction, which living cells bring about.

Series [2] in a line: Solubility of the compound. Format: physicochemical.
Series [3] has as its target Luciferin 4-monooxygenase (Photinus pyralis) (UniProt P08659). The series can be described thus: Inhibition of recombinant firefly luciferase at 1 uM incubated for 10 mins at 37 degree C by luminometric method. The gist of the method:
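Recombinant firefly luciferase (20 ng/µL stock in PBS) mixed with compound in DMSO/PBS and incubated 10 min at 37 °C. Luciferase assay reagent was then added and light emission read on a luminometer. Compound tested at 1 μM.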

Series [4] has as its system HeLa. In words: Inhibition of hypoxia-induced HIF1alpha accumulation in human HeLa cells at 1 to 30 uM incubated for 12 hrs under 1% O2 condition by Western blot analysis. It counts as functional, cell-based. An outline of the steps: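 Lysates separated by SDS-PAGE, blotted to PVDF and probed with anti-HIF-1α and anti-tubulin antibodies. Detection used HRP-conjugated secondary antibody and chemiluminescent imaging.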
Background: In western blotting, separated proteins are transferred to a membrane and probed.

The subject of series [5] is HeLa. The series can be described thus: Effect on HIF1alpha mRNA level in human HeLa cells at 30 uM incubated for 12 hrs under 1% O2 condition by qRT-PCR analysis. It counts as functional, cell-based. The gist of the method:
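HeLa cells, 1 × 10^6 per well, held 12 h with or without compound under normoxia or hypoxia. Total RNA extracted with a column kit. 1.0 µg RNA reverse transcribed with random primers, dNTPs and M-MLV at 40 °C for 50 min, then HIF-1α mRNA measured by RT-PCR.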
For orientation: Quantitative PCR measures a nucleic acid by following its amplification.

Chain of Luciferin 4-monooxygenase (Photinus pyralis) (P08659 whole entry): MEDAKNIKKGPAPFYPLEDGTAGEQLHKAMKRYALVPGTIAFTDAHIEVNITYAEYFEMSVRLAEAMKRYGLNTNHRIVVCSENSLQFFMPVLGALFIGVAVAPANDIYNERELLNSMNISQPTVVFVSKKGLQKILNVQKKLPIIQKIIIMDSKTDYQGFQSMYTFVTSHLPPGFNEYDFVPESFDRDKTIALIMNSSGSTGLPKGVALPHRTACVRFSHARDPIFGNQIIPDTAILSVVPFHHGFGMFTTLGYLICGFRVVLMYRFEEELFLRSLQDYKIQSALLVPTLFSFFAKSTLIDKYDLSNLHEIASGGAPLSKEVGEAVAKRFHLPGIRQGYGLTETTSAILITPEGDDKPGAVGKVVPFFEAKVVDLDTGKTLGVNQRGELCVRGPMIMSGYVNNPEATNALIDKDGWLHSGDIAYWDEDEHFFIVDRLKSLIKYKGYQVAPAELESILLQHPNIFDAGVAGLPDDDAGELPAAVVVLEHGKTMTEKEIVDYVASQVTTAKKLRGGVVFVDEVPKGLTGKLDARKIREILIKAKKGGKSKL

By IC50 is commonly meant the concentration at which inhibition is half-maximal. Consider `Cn1ncc2c1C(=O)c1ccccc1-2`, for which the IC50 with HeLa [1] was found to be 49 µM.

In the case of `OCc1ccc(-c2nn(Cc3ccccc3)c3ccccc23)o1`, the IC50 with HeLa [1] stood at 56 µM.

`O=C1c2ncccc2-c2cnn(-c3ccccc3)c21`: the IC50 in the series on HeLa [1] amounted to 52 µM.

As a reminder, the solubility is the dissolved amount per volume that the medium holds. Low readings indicate a poorly soluble substance, high ones a readily soluble substance. Consider `O=C1c2ccccc2-c2cn[nH]c21`, for which, in the series with HeLa [1], the 50% inhibitory concentration (IC50) was more than 30 µM. Also, in series [2], the solubility was more than 30 µM.

Take `O=C1c2ccccc2-c2cnn(-c3ccccc3)c21`: in the series with HeLa [1], the half-maximal inhibitory concentration (IC50) was more than 10 µM. For the same compound, the solubility in series [2] was more than 10 µM.

As to `O=C1c2ccccc2-c2cnn(-c3ccc(O)cc3)c21`, the IC50 with HeLa [1] is 2.2 µM.

As for `COc1ccc(-n2ncc3c2C(=O)c2ccccc2-3)cc1`, the IC50 in the series with HeLa [1] is more than 10 µM. In series [3], the inhibition result was “Active”. Moreover, the solubility in series [2] is more than 10 µM.

With `Cc1ccc(-n2ncc3c2C(=O)c2ccccc2-3)cc1`, the half-inhibitory concentration (IC50) in the series with HeLa [1] is more than 10 µM. Moreover, the inhibition entry in series [3] is “inactive”. The inhibition result in the series on HeLa [4] was “Active”. In addition, the result in the series on HeLa [5] was inactive. Moreover, in series [2], the solubility is more than 10 µM.

For the compound `Cc1nn(-c2ccccc2)c2c1-c1ccccc1C2=O`, in the series with HeLa [1], the IC50 is more than 30 µM. Also, the solubility in series [2] is more than 30 µM.

In the case of `O=C1c2ccccc2-c2cnn(-c3ccc(C(F)(F)F)cc3)c21`, the IC50 in the series with HeLa [1] was more than 100 µM.
